Measurements reported in ChEMBL document CHEMBL1121553, “Substituted 6,7-dihydroimidazo[1,2-a]purin-9(4H)-ones” (J Med Chem, 1980).
Converted amounts (≈) assume the structure as drawn. The source made the active and inactive calls. The calls are words filed in the database; no cut-off is given here.

How the values were obtained:
[1] = species on record: Cavia porcellus; assay: In vitro bronchodilator activity in isolated guinea pig tracheal spiral preparation; assay type: functional; details: Trachea
How it was run: (§1)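 Guinea pig tracheal spiral held under 1.0 g tension, equilibrated 90–120 min to maximal spontaneous tonus. One drug concentration per spiral, ≥3 trials per concentration. Relaxation was expressed as % of that produced by papaverine (10 µg/mL) in the same tissue. Concentrations are bath values in µg/mL; the 50%-relaxation concentration was obtained by regression.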

[2] = test system: Rattus norvegicus; assay: In vivo bronchodilator activity in methacholine (intravenous) induced bronchospasm in male Harlan-Sprague-Dawley rats when administered intraduodenally; statistically significant inhibition of < 50% at thr stated dose; assay type: functional
[3] = test system: Rattus norvegicus; assay: Antiallergic activity was evaluated by inhibition of allergen-induced bronchospasm in male Harlan-Wistar rats when administered intraduodenally 15 min prior to antigen challenge; assay type: functional; details: intraduodenal
[4] = test system: Rattus norvegicus; assay: In vivo bronchodilator activity in methacholine (intravenous) induced bronchospasm in male Harlan-Sprague-Dawley rats when administered intraduodenally; assay type: functional
[5] = test system: Rattus norvegicus; assay: Antiallergic activity was evaluated by passive cutaneous anaphylaxis test in egg albumin sensitized male Harlan-Sprague-Dawley rats when administered perorally; assay type: functional; details: po
How it was run: (§2)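 Donor rats got egg albumin im (1 mg/rat) plus killed B. pertussis vaccine ip (2 × 10¹⁰ organisms/rat) and were bled 10–12 days later for IgE-rich antiserum. Recipient rats (100–150 g) were sensitized intradermally with 0.1 mL of 1:2.5 and 1:10 antiserum dilutions.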

[6] = species on record: Cavia porcellus; assay: Evaluation of in vitro bronchodilator activity in isolated guinea pig tracheal spiral preparation; assay type: functional; details: Trachea; how it was run: as §1
[7] = test system: Rattus norvegicus; assay: Antiallergic activity by passive cutaneous anaphylaxis test in ovalbumin sensitized male Harlan-Sprague-Dawley rats at 25 mg/kg oral dose (inactive); assay type: functional, organism-based; parameters: dose 25 mg/kg; how it was run: as §2
[8] = test system: Rattus norvegicus; assay: Antiallergic activity by passive cutaneous anaphylaxis test in ovalbumin sensitized male Harlan-Sprague-Dawley rats administered perorally; assay type: functional; details: po; how it was run: as §2

## Cn1c(N)nc2c1C(=O)N1CCN=C1N2Cc1ccc(Cl)cc1
[1]
  IC50: 4.8 µg/mL (≈ 14.5 µM)
[2]
  ED50: > 30 mg/kg

## Cc1nc2c([nH]1)C(=O)N1CCN=C1N2CC(C)C
[1]
  IC50: 2.8 µg/mL (≈ 11.3 µM)
[3]
  ED50: 5.4 mg/kg

## O=C1N2CCN=C2c2[nH]cnc2N1Cc1ccc(Cl)cc1
[2]
  ED50: > 50 mg/kg

## CC1CN2C(=O)c3[nH]cnc3N(Cc3ccc(Cl)cc3)C2=N1 (configuration not stated)
[1]
  IC50: 3.7 µg/mL (≈ 11.7 µM)
[4]
  ED50: 2.1 mg/kg
[3]
  ED50: 1.5 mg/kg
[5]
  ED50: 10.6 mg/kg

## CSC1=C2N=CN=C2N(Cc2ccc(Cl)cc2)C2=NCCN21
[6]
  IC50: 8.1 µg/mL (≈ 24.4 µM)
[4]
  ED50: > 30 mg/kg

## Cn1cnc2c1C(=O)N1CCN=C1N2Cc1ccc(Cl)cc1
[1]
  IC50: 2.9 µg/mL (≈ 9.18 µM)
[4]
  ED50: 8.8 mg/kg
[7]
  ED50: inactive

## O=C1c2[nH]c(Br)nc2N(Cc2ccc(Cl)cc2)C2=NCCN12
[6]
  IC50: 54 µg/mL (≈ 142 µM)

## Cc1nc2c([nH]1)C(=O)N1CC(C)N=C1N2Cc1ccc(Cl)cc1 (configuration not stated)
[1]
  IC50: 4.4 µg/mL (≈ 13.3 µM)
[4]
  ED50: 1 mg/kg
[3]
  ED50: 1.23 mg/kg
[5]
  ED50: 30.2 mg/kg

## CC(C)CN1C2=NCCN2C(=O)c2[nH]nnc21
[1]
  IC50: ~200 µg/mL (≈ 854 µM)
[2]
  ED50: > 30 mg/kg
[8]
  ED50: > 30 mg/kg

## Cc1nc2c([nH]1)N(Cc1ccc(Cl)cc1)C1=NCCN1C2=O
[1]
  IC50: 5.3 µg/mL (≈ 16.8 µM)
[4]
  ED50: 1.3 mg/kg

## O=C1c2nc[nH]c2N(Cc2ccccn2)C2=NCCN12
[1]
  IC50: 128 µg/mL (≈ 477 µM)
[8]
  ED50: > 25 mg/kg

## CCc1nc2c([nH]1)N(Cc1ccc(Cl)cc1)C1=NCCN1C2=O
[1]
  IC50: 13 µg/mL (≈ 39.4 µM)
[2]
  ED50: > 10 mg/kg

## O=C1c2[nH]nnc2N(Cc2ccc(F)cc2)C2=NCCN12
[1]
  IC50: > 200 µg/mL
[2]
  ED50: > 10 mg/kg

## Oc1c2ncnc-2n(Cc2ccc(Cl)cc2)c2nccn12
[1]
  IC50: 4.1 µg/mL (≈ 13.7 µM)
[4]
  ED50: 8.1 mg/kg

## N=C1c2[nH]cnc2N(Cc2ccc(Cl)cc2)C2=NCCN12
[1]
  IC50: 19.8 µg/mL (≈ 65.8 µM)
[2]
  ED50: > 30 mg/kg

## C[C@@H]1N=C2N(Cc3ccc(Cl)cc3)c3[nH]cnc3C(=O)N2[C@H]1C
[1]
  IC50: 1.1 µg/mL (≈ 3.34 µM)
[4]
  ED50: 5 mg/kg
[3]
  ED50: 2.8 mg/kg
[5]
  ED50: 35.5 mg/kg

## CCCCCCCCN1C2=NCCN2C(=O)c2[nH]cnc21
[6]
  IC50: 24.5 µg/mL (≈ 84.7 µM)

## Cc1nc2c(n1C)C(=O)N1CCN=C1N2CC(C)C
[1]
  IC50: 36.6 µg/mL (≈ 140 µM)

## Cc1nc2c([nH]1)N(Cc1ccc(Cl)cc1)C1=NC(C)(C)CN1C2=O
[1]
  IC50: 1.7 µg/mL (≈ 4.94 µM)
[4]
  ED50: 7.3 mg/kg
[3]
  ED50: 1.08 mg/kg
[5]
  ED50: 44.4 mg/kg

## O=C1c2[nH]cnc2N(CCc2ccc(Cl)cc2)C2=NCCN12
[1]
  IC50: 53 µg/mL (≈ 168 µM)
[7]
  ED50: inactive

## O=C1c2[nH]cnc2N(Cc2ccc(F)cc2)C2=NCCN12
[1]
  IC50: 17.5 µg/mL (≈ 61.3 µM)
